Series [1] has as its system STAT3-dependent luciferase reporter. Kind of series: STAT3-dependent luciferase reporter assay. It counts as cell-based, human. To be noted: for STAT3-dependent luciferase expression: MDA-MB-231 cells, Figure 1B. The method in brief: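 MDA-MB-231 cells stably carrying a STAT3-dependent luciferase reporter were treated with DMSO or test compound. Dose-response used graded concentrations; the time course used 2 μM for varying times. Luciferase activity was then measured with a commercial kit. Experiments were run at least three times.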
In general terms: In a reporter assay the amount or activity of a reporter protein is the signal.

A further series concerns breast cancer cells. The experiment in a line: MTT survival assay, summary over breast cancer cells. It counts as cell-based. Particulars: Homo sapiens, 72 h, read-out: IC50 for breast cancer cells. The procedure, abridged:
(§1)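 Breast cancer lines were cultured in DMEM + 10% FBS at 37 °C, 5% CO2. Cells were seeded at 3–4×10^3 per well in 96-well plates and treated with graded test-compound concentrations for 48 or 72 h. Viable cells were then measured by MTT. Experiments were run at least three times.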

Another series deals with JAK2 (Homo sapiens, UniProt O60674). The experiment in a line: Western blot of JAK2 Tyr1007/1008 phosphorylation in MDA-MB-231 cells. It counts as cell-based. The procedure, abridged: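 MDA-MB-231 cells were treated with test compound, and lysates were analysed by SDS-PAGE/PVDF Western blot. Blots were probed for total and Tyr1007/1008-phosphorylated JAK2, detected with HRP secondaries and ECL on film.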
Chain of JAK2 (O60674 whole entry): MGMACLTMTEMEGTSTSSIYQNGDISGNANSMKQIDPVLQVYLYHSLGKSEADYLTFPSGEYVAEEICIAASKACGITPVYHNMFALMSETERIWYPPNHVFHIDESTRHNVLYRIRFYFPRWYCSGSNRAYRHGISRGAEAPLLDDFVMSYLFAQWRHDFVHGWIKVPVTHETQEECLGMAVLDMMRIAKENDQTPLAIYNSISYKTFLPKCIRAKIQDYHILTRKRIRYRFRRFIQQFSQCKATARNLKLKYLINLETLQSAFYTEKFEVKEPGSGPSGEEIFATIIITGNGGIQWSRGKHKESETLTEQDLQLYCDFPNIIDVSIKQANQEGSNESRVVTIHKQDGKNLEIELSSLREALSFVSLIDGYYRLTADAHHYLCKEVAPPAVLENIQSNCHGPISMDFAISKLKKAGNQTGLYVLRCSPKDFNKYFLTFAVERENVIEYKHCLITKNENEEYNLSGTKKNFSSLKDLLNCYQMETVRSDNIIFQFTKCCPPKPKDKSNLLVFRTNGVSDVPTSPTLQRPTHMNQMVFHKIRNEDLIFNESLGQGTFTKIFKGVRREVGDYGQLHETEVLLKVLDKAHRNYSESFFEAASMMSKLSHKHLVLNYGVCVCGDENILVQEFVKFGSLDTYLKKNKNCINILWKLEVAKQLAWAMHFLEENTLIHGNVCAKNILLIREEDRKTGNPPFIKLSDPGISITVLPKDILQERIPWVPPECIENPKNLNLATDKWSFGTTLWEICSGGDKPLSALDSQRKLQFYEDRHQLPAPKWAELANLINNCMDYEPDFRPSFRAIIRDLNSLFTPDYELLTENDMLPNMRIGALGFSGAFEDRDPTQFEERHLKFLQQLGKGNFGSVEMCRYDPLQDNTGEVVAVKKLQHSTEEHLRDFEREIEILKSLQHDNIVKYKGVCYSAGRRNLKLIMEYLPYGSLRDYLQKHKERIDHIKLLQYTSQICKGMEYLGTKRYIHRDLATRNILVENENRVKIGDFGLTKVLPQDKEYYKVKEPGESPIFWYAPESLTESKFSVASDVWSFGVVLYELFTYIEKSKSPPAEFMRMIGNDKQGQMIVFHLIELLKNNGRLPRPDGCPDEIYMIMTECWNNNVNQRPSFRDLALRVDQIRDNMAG
(In general: A western blot detects proteins with antibodies after separation by electrophoresis.)

Series [2] deals with MCF7. Kind of series: Annexin V-FITC/PI apoptosis assay. Type of series: cell-based, human. The method in brief: (§2)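 Cells grown in DMEM with 10% FBS at 37 °C, 5% CO2. Seeded at 3×10^5 cells/well in 6-well plates and exposed to test compound for 24 h. Stained with annexin V-FITC and propidium iodide and analysed by flow cytometry. Annexin V+/PI− plus double-positive cells were counted as apoptotic. Experiments were run at least three times.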

The subject of series [3] is STAT3 target genes, cyclin D1 and Bcl-xL. The experiment in a line: Real-time RT-PCR and Western blot of STAT3 target genes in MDA-MB-231 cells. Particulars: mRNA by real-time RT-PCR and protein by Western blot. Type of series: cell-based, human. The procedure, abridged: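 MDA-MB-231 cells were treated with graded test-compound concentrations. Cyclin D1, Bcl-xL and STAT3 mRNAs were measured by SYBR Green real-time RT-PCR and quantified by 2ΔΔCt against GAPDH (n=3). For protein, cells were treated for 24 h, then analysed by SDS-PAGE/PVDF Western blot with HRP secondaries and ECL on film, using actin as loading control.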
(Quantitative PCR measures a nucleic acid by following its amplification.)

For series [4], the target named is T1, STAT3 (Homo sapiens, UniProt P40763). It counts as cell-based. The procedure, abridged: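 In MDA-MB-231 cells, constitutive pSTAT3 was assessed after graded doses for 24 h or 2 μM over time, with actin as loading control. For IL-6 induction, serum-starved cells were pretreated, then given IL-6. Localisation after 24 h used methanol/acetone-fixed, Triton-permeabilised cells stained for (p)STAT3 with Alexa555 secondary and DAPI (confocal), or fractionation with histone/actin markers. Dimers were resolved by non-denaturing PAGE and Western blot.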
T1 sequence (P40763 whole entry): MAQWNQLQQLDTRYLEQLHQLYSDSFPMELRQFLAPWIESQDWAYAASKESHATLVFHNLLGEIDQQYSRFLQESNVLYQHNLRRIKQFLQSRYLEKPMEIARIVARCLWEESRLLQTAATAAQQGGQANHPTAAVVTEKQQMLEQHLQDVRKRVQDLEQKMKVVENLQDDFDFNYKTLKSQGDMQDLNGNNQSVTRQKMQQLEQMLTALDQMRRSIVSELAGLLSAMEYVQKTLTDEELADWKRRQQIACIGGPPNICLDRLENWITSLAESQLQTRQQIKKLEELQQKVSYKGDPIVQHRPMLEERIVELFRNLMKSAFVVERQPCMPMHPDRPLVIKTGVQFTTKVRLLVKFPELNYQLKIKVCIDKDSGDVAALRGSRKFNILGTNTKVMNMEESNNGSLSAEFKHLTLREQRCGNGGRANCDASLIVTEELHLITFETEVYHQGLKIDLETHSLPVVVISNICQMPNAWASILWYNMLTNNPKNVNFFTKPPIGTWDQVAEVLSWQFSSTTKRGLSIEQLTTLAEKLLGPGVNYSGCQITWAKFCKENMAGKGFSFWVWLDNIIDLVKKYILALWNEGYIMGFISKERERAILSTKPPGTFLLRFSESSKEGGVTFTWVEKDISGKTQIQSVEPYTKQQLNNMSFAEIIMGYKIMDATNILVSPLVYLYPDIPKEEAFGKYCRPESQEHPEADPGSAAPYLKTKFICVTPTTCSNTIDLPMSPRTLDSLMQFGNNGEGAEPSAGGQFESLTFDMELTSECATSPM

Series [5] can be described thus: Body weight in xenograft study. Type of series: in vivo, mice. The procedure, abridged: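 MDA-MB-231 tumour pieces (~1.5 mm) from a donor xenograft were implanted s.c. in the left flank of 4–6-week-old female Balb/c nude mice. At ~100 mm3, mice were randomised (5/group) to vehicle, 10 or 40 mg/kg test compound, or 0.6 mg/kg vincristine. Dosing was IP every 3 days for 18 days, with body weight recorded every 3 days.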

A further series concerns MDA-MB-231 xenografts. The experiment in a line: In-vivo efficacy, xenograft tumors. Also noted: species or system mice. The method in brief:
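Donor xenograft: 1×10^7 MDA-MB-231 cells injected s.c. into a 5-week-old female Balb/c nude mouse and grown 2 weeks. ~1.5-mm pieces were implanted s.c. in 4–6-week-old female nude mice. At ~100 mm3, five mice per group received vehicle, test compound or vincristine 0.6 mg/kg IP every 3 days for 18 days. Tumour volume was measured blinded every 3 days. IHC covered total/Tyr705-phosphorylated STAT3 and cleaved caspase 3.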

Series [6] concerns MDA-MB-231. The experiment in a line: Annexin V-FITC/PI apoptosis assay. Type of series: cell-based, human. The method in brief:
as §2

The test system of the next series is MDA-MB-468. Kind of series: MTT survival assay. It counts as cell-based. To be noted: Homo sapiens, read-out: IC50, survival. The procedure, abridged:
as §1

The target of series [7] is T1, STAT3. The experiment in a line: Pull-down assay with immobilized BMA097, MDA-MB-231 cell lysate. It counts as binding. The method in brief: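 Test compound was coupled to CNBr-activated Sepharose 4B and blocked with 10% milk in binding buffer (20 mM Tris-HCl pH 8.0, 150 mM KCl, 1 mM EDTA, 15% glycerol, 0.5% NP-40, 0.2 mM PMSF, protease inhibitors). Beads were mixed with MDA-MB-231 lysate. For competition, lysate was first incubated 30 min at 37 °C with DMSO, 400 μM free compound or an irrelevant compound. For elution, bound material was incubated 1 h with the same agents. Read-out was SDS-PAGE and STAT3 Western blot.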

The next series relates to recombinant STAT3. The experiment in a line: Pull-down assay with immobilized BMA097, purified recombinant STAT3 proteins. It counts as binding. Particulars: silver staining. The procedure, abridged:
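Purified recombinant STAT3 deletion proteins were mixed with test compound immobilised on CNBr-activated Sepharose 4B, after milk blocking in Tris-HCl pH 8.0/KCl/NP-40 binding buffer. Pulled-down material was separated by SDS-PAGE and detected by silver staining or STAT3 Western blot.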

Series [8] concerns MCF7. Kind of series: MTT survival assay. Particulars: Homo sapiens, read-out: IC50, survival. It counts as cell-based. The procedure, abridged:
as §1

Series [9] relates to MDA-MB-231. The experiment in a line: MTT survival assay. Type of series: cell-based. Particulars: Homo sapiens, read-out: IC50, survival. The procedure, abridged:
as §1

In series [10] the test system is MDA-MB-231 and MCF-7 cells. The experiment in a line: JC-1 mitochondrial membrane potential assay. Type of series: cell-based, human. Particulars: JC-1, 24 hours, both cell lines. The method in brief: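 MDA-MB-231 and MCF-7 cells were exposed to graded test-compound concentrations for 24 h. They were then stained with JC-1 (5 μg/mL) for 30 min at 37 °C, washed in PBS and analysed by flow cytometry. Δψm was taken as the ratio of red (aggregate) to green (monomer) fluorescence. Experiments were run at least three times.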

The nature of a further series: MTT survival assay. Type of series: cell-based. To be noted: human, MCF10A cells, IC50, cytotoxicity.

The values that follow come from PMC5934316 (Oncogene, 2018).

For orientation: IC50 means the point on the concentration scale where inhibition reaches its midpoint.

Read-outs that look alike come from different tables or passages of the source.

For the molecule `CCn1cc(C2=C(c3cn(CCC#N)c4ccccc34)C(=O)NC2=O)c2ccccc21` [BMA016, 2-(1-ethyl-1H-indol-3-yl)-3-[1-(2-cyanoethyl)-1H-indol-3-yl]maleimide], the STAT3-dependent luciferase expression entry in series [1] is “significantly inhibited”.

With `CCn1cc(C2=C(c3cn(CCCC#N)c4ccccc34)C(=O)NC2=O)c2ccccc21` [BMA019, 2-(1-ethyl-1H-indol-3-yl)-3-[1-(3-cyanopropyl)-1H-indol-3-yl]maleimide], the STAT3-dependent luciferase expression entry in series [1] is reported as “significantly inhibited”.

On to `CCn1cc(C2=C(c3cn(CCCCC#N)c4ccccc34)C(=O)N(CO)C2=O)c2ccccc21` [BMA088, N-hydroxymethyl-2-(1-ethyl-1H-indol-3-yl)-3-[1-(4-cyanobutyl)-1H-indol-3-yl] maleimide], for which the STAT3-dependent luciferase expression result in series [1] was “no inhibition”.

In the case of `N#CCCCn1cc(C2=C(c3cn(CCCC#N)c4ccccc34)C(=O)NC2=O)c2ccccc21` [BMA097, 2,3-bis[1-(3-cyanopropyl)-1H-indol-3-yl]maleimide], the half-maximal inhibitory concentration (IC50) is 0.9 to 3.9 µM in the series with breast cancer cells; roughly 1.8 µM in series [1] (Homo sapiens, MDA-MB-231, read-out: IC50, inhibition of STAT3-dependent luciferase expression); 4 µM with MDA-MB-468 (MDA-MB-468, 48 h); 1.8 µM in the series on MDA-MB-468 (MDA-MB-468, 72 h); 6.4 µM in the series on MCF7 [8] (MCF7, 48 h); 3.9 µM in the series on MCF7 [8] (MCF7, 72 h). In addition, the concentration for half-maximal inhibition (IC50) in the series with MDA-MB-231 [9] (MDA-MB-231, 48 h) turned out to be 3.6 µM; with MDA-MB-231 [9] (MDA-MB-231, 72 h), 0.9 µM. For the same molecule, the “level of total JAK2” value at JAK2 is recorded as “no effect”. At JAK2 (Tyr1007/1008), the JAK2 phosphorylation/activation entry is given as “does not inhibit”. In addition, the “total annexin V-positive cells” value was 34.2% with MCF7 [2] (2 μM BMA097, 24 hrs); 48.1% with MCF7 [2] (4 μM BMA097, 24 hrs); 51.9% in the series on MDA-MB-231 [6] (2 μM BMA097, 24 hrs); 63.8% in the series with MDA-MB-231 [6] (4 μM BMA097, 24 hrs). Besides, the “expression of STAT3 target genes, cyclin D1 and Bcl-xL” value in series [3] is listed as “inhibited”. In addition, at STAT3 [4], the “level of total STAT3” value is listed as “little effect”. For the same molecule, the “phosphorylation of Ser727 of STAT3” value on STAT3 [4] was “did not affect”. Besides, the “phosphorylation of Tyr705 of STAT3” value on STAT3 [4] (constitutive, dose- and time-dependent) is given as “inhibits”. Further, on STAT3 [4] (immunofluorescence and fractionation, 24 hrs), the “nucleus-localized STAT3” value is “disappeared”. The STAT3 dimerization entry on STAT3 [4] (non-denaturing PAGE, dose- and time-dependent) was “inhibited”. Further, the “IL-6-induced phosphorylation and activation of STAT3” value at STAT3 [4] (serum-starved MDA-MB-231 cells) is recorded as “reduced”. Moreover, in [5] (40 mg/kg), the “weight loss and apparent phenotypic changes in the mouse model” value is recorded as “lack of weight loss”. The “body weight reduction between the control and treatment groups” value in series [5] (10 and 40 mg/kg IP) is on record as “no significant differences”. The “growth and final weight of MDA-MB-231 xenograft tumors” value in the series with MDA-MB-231 xenografts (10 mg/kg IP every 3 days for 18 days) and with MDA-MB-231 xenografts (40 mg/kg IP every 3 days for 18 days) was “significantly reduced” each time. The “caspase 3 cleavage in xenograft tumors” value in the series on MDA-MB-231 xenografts (IHC staining) is listed as “induced”. In the series with MDA-MB-231 xenografts (IHC staining, vs vehicle control), the “phosphorylated STAT3 in xenograft tumors” value is reported as “reduced level”. Moreover, the STAT3-dependent luciferase expression entry in series [1] was “significantly inhibited”. For the same molecule, in [1] (re-synthesized BMA097, time course at 2 μM), the “t1/2, inhibition of STAT3-dependent luciferase expression” value is ~ 16 hrs. The “STAT3 pull-down by BMA097-conjugated Sepharose” value at STAT3 [7] (lysate of MDA-MB-231 cells) is “successfully pulled down STAT3”. Also, the “competition of STAT3 pulldown by excess free BMA097” value on STAT3 [7] (lysate pre-treated with 400 μM BMA097) was “completely inhibited”. The “pull-down of recombinant STAT3 lacking the TAD domain (ΔTAD-C)” value with recombinant STAT3 is on record as “successfully pulled down”. The “pull-down of recombinant STAT3 with further deletion of the SH2 domain (ΔSH2-C)” value in the series with recombinant STAT3 was “abolished the binding”. For the same molecule, the “mitochondrial membrane potential (Δψm)” value in [10] is on record as “induced Δψm loss”. In the series “MTT survival assay” (48 hrs), it took 10.6 µM to reach half-maximal inhibition (IC50 at 48 h). This molecule also displayed a concentration for half-maximal inhibition (IC50) at 72 h in the series “MTT survival assay” (72 hrs) of 6.5 µM.

With `N#CCCCCn1cc(C2=C(c3cn(CCCCC#N)c4ccccc34)C(=O)NC2=O)c2ccccc21` [BMA100, 2,3-bis[1-(4-cyanobutyl)-1H-indol-3-yl] maleimide], the STAT3-dependent luciferase expression entry in series [1] is given as “significantly inhibited”.

As for “N-hydroxy-2-(1-ethyl-1H-indol-3-yl)-3-(1-hydroxy-1H-indol-3-yl)maleimide [BMA127]”, the STAT3-dependent luciferase expression result in [1] is “least inhibition”.
